Data set [1] concerns Mus musculus. The experiment in a line: Antinociceptive activity in Albino Swiss mouse assessed as inhibition of acetic acid-induced writhing response at 0.1 ED50, ip administered 60 mins prior to test measured for 10 mins. The class given is functional, organism-based. In outline:
(§1)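 Male Albino Swiss mice, i.p. dosing in 0.5% methylcellulose 60 min beforehand; 0.6% acetic acid injected i.p., writhing episodes counted for 10 min beginning 5 min after acid. Mean ± SEM; one-way ANOVA with Dunnett's test vs control.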
On the technique in general: Writhing tests count abdominal constrictions after an irritant is injected.

Data set [2] relates to Mus musculus. The experiment in a line: Toxicity in Albino Swiss mouse assessed as inhibition of spontaneous locomotor activity at 0.1 ED50, ip administered 60 mins before test measured for 30 mins by photoresistor actometer analysis. The class given is organism-based. The following applies: in vivo, 0.5 h. The procedure, abridged:
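Spontaneous locomotion of single male Albino Swiss mice recorded in two-beam photoresistor actometers as beam crossings for 30 min, beginning 60 min after i.p. compound (suspension in 0.5% methylcellulose).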

The test system of data set [3] is Mus musculus. In words: Neurotoxicity in Albino Swiss mouse assessed as impairment in motor coordination at 0.0125 to 0.1 ED50, ip after 60 mins by rotarod test. Type of data set: toxicity, organism-based. As to conditions: in vivo, 1 h. Background: Falling from the rotarod earlier than controls is read as motor impairment.
In data set [4] the test system is Mus musculus. In words: Neurotoxicity in Albino Swiss mouse assessed as impairment in motor coordination at 0.0125 to 0.1 ED50, ip after 60 mins by chimney test. The following applies: in vivo, 1 h. Type of data set: toxicity, organism-based.
The test system of data set [5] is Mus musculus. In words: Inhibition of 5-HTP-induced head twitch response in Albino Swiss mouse at 0.1 ED50, ip administered 60 mins before 5-HTP injection relative to untreated control. The class given is functional. In outline: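 Male Albino Swiss mice given compound i.p. (0.1 ED50, 0.5% methylcellulose) 60 min before the test; L-5-HTP 230 mg/kg i.p. injected immediately before. Head twitches counted; mean ± SEM, Dunnett's test vs control.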

Data set [6] deals with 5-hydroxytryptamine receptor 2A (Rattus norvegicus, UniProt P14842). In words: Displacement of [3H]ketanserin from 5HT2A receptor in Sprague-Dawley rat brain cortex incubated for 15 mins. The procedure, abridged: (§2)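 Rat frontal cortex homogenized in 50 mM Tris-HCl, 0.5 mM EDTA, 10 mM MgCl2, pH 7.4, washed, resuspended with 0.1% ascorbate and pargyline. Triplicates: 5-HT2A used 0.4 nM [3H]ketanserin, cinanserin for nonspecific binding; 5-HT2C used 1 nM [3H]mesulergine, mianserin nonspecific, 100 nM spiperone added. 15 min at 37 C, glass-fiber filtration.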
5-hydroxytryptamine receptor 2A, sequence (P14842 whole entry): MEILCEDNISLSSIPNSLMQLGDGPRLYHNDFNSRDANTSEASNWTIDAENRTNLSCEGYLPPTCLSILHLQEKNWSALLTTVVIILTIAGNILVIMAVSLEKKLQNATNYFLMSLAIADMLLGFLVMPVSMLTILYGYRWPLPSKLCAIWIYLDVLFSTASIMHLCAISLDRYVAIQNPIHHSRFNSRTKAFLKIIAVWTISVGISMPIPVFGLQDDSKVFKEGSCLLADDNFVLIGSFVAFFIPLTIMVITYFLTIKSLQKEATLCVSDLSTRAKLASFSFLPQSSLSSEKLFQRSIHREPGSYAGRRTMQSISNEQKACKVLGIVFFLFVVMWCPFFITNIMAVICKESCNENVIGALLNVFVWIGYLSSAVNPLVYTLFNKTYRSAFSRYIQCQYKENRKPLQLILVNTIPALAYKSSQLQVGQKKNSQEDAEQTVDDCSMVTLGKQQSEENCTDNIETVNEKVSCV

The target of data set [7] is T1, 5-hydroxytryptamine receptor 2C (Rattus norvegicus, UniProt P08909).
T1 sequence (P08909 whole entry): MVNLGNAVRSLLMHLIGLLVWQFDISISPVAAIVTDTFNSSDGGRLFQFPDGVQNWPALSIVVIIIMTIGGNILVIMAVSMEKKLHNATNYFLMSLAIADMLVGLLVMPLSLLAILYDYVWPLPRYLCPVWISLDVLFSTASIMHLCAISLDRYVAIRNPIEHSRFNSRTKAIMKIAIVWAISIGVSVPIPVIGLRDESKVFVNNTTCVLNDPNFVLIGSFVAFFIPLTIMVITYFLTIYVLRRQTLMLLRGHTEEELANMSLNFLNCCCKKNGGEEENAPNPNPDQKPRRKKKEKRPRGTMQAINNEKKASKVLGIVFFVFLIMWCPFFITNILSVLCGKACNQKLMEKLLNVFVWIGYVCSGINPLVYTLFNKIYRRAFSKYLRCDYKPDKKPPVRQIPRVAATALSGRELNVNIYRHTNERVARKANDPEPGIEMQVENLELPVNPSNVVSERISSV
The experiment in a line: Displacement of [3H]mesulergine from 5HT2C receptor in Sprague-Dawley rat brain cortex incubated for 15 mins. In outline:
as §2
(In a radioligand displacement assay an active substance lowers the binding of a labelled ligand.)

For data set [8], the system named is Mus musculus. The experiment in a line: Neurotoxicity in Albino Swiss mouse assessed as induction of myorelaxation at 0.0125 to 0.1 ED50, ip after 60 mins by chimney test. The class given is toxicity, organism-based. As to conditions: in vivo, 1 h.
Data set [9] has as its system Mus musculus. In words: Antinociceptive activity in Albino Swiss mouse assessed as inhibition of acetic acid-induced writhing response at 0.1 ED50, ip administered 60 mins prior to test measured for 10 mins in presence of opioid receptor antagonist naloxone. Type of data set: functional, organism-based.
Data set [10] has as its system Mus musculus. In words: Toxicity in ip dosed Albino Swiss mouse assessed as loss of righting reflex administered 60 mins before test measured up to 48 hrs. Type of data set: organism-based. As to conditions: in vivo. The procedure, abridged:
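Acute toxicity in male Albino Swiss mice by Litchfield-Wilcoxon method: ED50 for loss of righting reflex after i.p. dosing, observed at 15, 30, 60, 180 min and 24, 48 h.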

In data set [11] the test system is Mus musculus. In words: Neurotoxicity in Albino Swiss mouse assessed as induction of myorelaxation at 0.0125 to 0.1 ED50, ip after 60 mins by rotarod test. Type of data set: toxicity, organism-based. The following applies: in vivo, 1 h.
The test system of data set [12] is Mus musculus. In words: Inhibition of amphetamine-induced hyperlocomotion in Albino Swiss mouse at 0.1 ED50, ip administered 60 mins prior to test measured for 30 mins by photoresistor actometer analysis. The class given is functional. The procedure, abridged:
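Single male Albino Swiss mice; compound i.p. 60 min and amphetamine 5 mg/kg s.c. 30 min before test. Photoresistor actometers (circular cage, two light beams) counted beam crossings over 30 min; mean ± SEM, Dunnett's test vs control.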

Data set [13] relates to Mus musculus. The experiment in a line: Increase in body temperature in Albino Swiss mouse at 0.1 ED50, ip administered 60 mins before test measured 30 to 90 mins post dose. The class given is functional, organism-based. In outline:
(§3)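 Normothermic male Albino Swiss mice; rectal temperature by thermistor thermometer. Baseline taken as mean of readings at 60 and 30 min before dosing; i.p. dose (0.1 ED50, 0.5% methylcellulose vehicle) then readings at 30, 60, 90, 120 min (to 180 min for some). Change = final minus initial; Bonferroni post hoc test.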

Data set [14] deals with Mus musculus. The experiment in a line: Anticonvulsant activity in Albino Swiss mouse assessed as protection against pentetrazol-induced clonic seizure at 0.1 ED50, ip administered 60 mins prior to test relative to untreated control. Type of data set: functional. The procedure, abridged: (§4)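 Male Albino Swiss mice (18-30 g); compound given i.p. as suspension in 0.5% methylcellulose 60 min before test; pentylenetetrazole 110 mg/kg s.c. Scored as number of mice with clonic seizures, tonic convulsions and deaths per animals tested; Fisher's exact test vs solvent control.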

Data set [15] has as its system Mus musculus. The experiment in a line: Protection against pentetrazol-induced mortality in Albino Swiss mouse at 0.05 ED50, ip administered 60 mins prior to test. Type of data set: functional, organism-based. The procedure, abridged: as §4
The test system of data set [16] is Mus musculus. The experiment in a line: Decrease in body temperature in Albino Swiss mouse at 0.1 ED50, ip administered 60 mins before test measured 60 to 120 mins post dose. Type of data set: functional, organism-based. In outline: as §3
In data set [17] the test system is Mus musculus. In words: Antinociceptive activity in Albino Swiss mouse assessed as inhibition of acetic acid-induced writhing response at 0.05 ED50, ip administered 60 mins prior to test measured for 10 mins in presence of opioid receptor antagonist naloxone. Type of data set: functional, organism-based.
Data set [18] concerns Mus musculus. The experiment in a line: Antinociceptive activity in Albino Swiss mouse assessed as inhibition of acetic acid-induced writhing response at 0.025 to 0.05 ED50, ip administered 60 mins prior to test measured for 10 mins. The class given is functional, organism-based. In outline:
as §1

The subject of data set [19] is Mus musculus. In words: Anticonvulsant activity in Albino Swiss mouse assessed as protection against pentetrazol-induced tonic seizure at 0.1 ED50, ip administered 60 mins prior to test relative to untreated control. The class given is functional. In outline:
as §4

Data set [20] relates to Mus musculus. In words: Inhibition of 5-HTP-induced head twitch response in ddY mouse at >=1 mg/kg, po administered 1 hr before 5-HTP injection measured after 30 mins relative to untreated control. Type of data set: functional.
For data set [21], the system named is Mus musculus. In words: Protection against pentetrazol-induced mortality in Albino Swiss mouse at 0.1 ED50, ip administered 60 mins prior to test relative to untreated control. The class given is functional. The procedure, abridged: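 Male Albino Swiss mice (18–30 g). Compound given i.p. as suspension in 0.5% methylcellulose (10 mL/kg), 60 min before test; controls got vehicle. Dose expressed as fraction of ED50 (loss of righting reflex within 48 h). Convulsions induced by pentylenetetrazole 110 mg/kg s.c.; dead animals counted per group (n=10; control n=16). Significance vs control by Fisher's exact test.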

In data set [22] the test system is Mus musculus. In words: Anticonvulsant activity in Albino Swiss mouse assessed as protection against pentetrazol-induced clonic seizure at 0.05 ED50, ip administered 60 mins prior to test relative to untreated control. The class given is functional, organism-based. In outline: as §4
In data set [23] the test system is Mus musculus. In words: Effect on body temperature in Albino Swiss mouse at 0.1 ED50, ip administered 60 mins before test measured 30 to 180 mins post dose. The class given is functional, organism-based. In outline: as §3

SMILES strings stand for the structures. Active and inactive are the calls of the source. The rule behind the calls is not given here.

One may read the Ki as a measure of affinity in units of concentration, obtained from inhibition or displacement. Read a low Ki as tighter binding. Usually ED50 stands for the dose at which the effect has come halfway, by size or by number of responders.

With `FC(F)(F)c1cccc(NC(=S)Nc2ccccc2Cl)c1`, the inhibition entry in data set [1] and in [9] was “Active” each time. In addition, the Activity result in data set [2] is listed as “Toxic”; in data set [3] it was “Non-toxic”; in data set [4], “Non-toxic”; in [8], “Non-toxic”; in [11], “Non-toxic”. Further, the “inhibition (INH)” value in data set [5] was 72.4%. Further, the Ki in data set [6] and in data set [7] was > 10 µM each time. Besides, the ED50 in data set [10] is 2000 mg/kg.
On to `COc1ccc(NC(=S)Nc2cccc(C(F)(F)F)c2)cc1`, for which the Activity result in data set [2], in data set [3], in data set [4], in data set [8] and in data set [11] was “Non-toxic” each time. Further, in data set [12], the inhibition result was “Active”. Moreover, the inhibition entry in [5] was “inactive”. In addition, the Ki in data set [6] and in data set [7] was > 10 µM throughout. The outcome in data set [13] was Active. For the same compound, the ED50 in [10] is 771.4 mg/kg. Besides, the result in data set [14] was inactive.
Consider `O=[N+]([O-])c1cc(NC(=S)NCc2ccccc2)ccc1Cl`, for which the inhibition result in data set [1], in data set [17] and in data set [18] was “Active” in each case. Also, the outcome in data set [15] and in data set [16] was Active. Also, the Activity result was “Non-toxic” in data set [2]; “Non-toxic” in data set [3]; “Non-toxic” in data set [4]; 43.75% in [19]; “Non-toxic” in data set [8]; 43.75% in data set [14]. In [11], the Activity entry is given as “Non-toxic”. Also, the inhibition result in data set [12] was “inactive”. Besides, the “inhibition (INH)” value in [5] is 70.5%. The Ki in data set [6] and in data set [7] was > 10 µM throughout. Also, the ED50 in [10] was 909 mg/kg.
On to `Cc1nc2sccn2c(=O)c1CCN1CCC(=C(c2ccc(F)cc2)c2ccc(F)cc2)CC1` [RITANSERIN], for which the “inhibition (INH)” value in [20] was >80%.
As to `O=[N+]([O-])c1cc(NC(=S)Nc2ccccc2Cl)ccc1Cl`, the Activity result in data set [2] is on record as “Non-toxic”. For the same compound, the Ki in [6] and in data set [7] was > 10 µM in each case.
As for `O=C(NC(=S)Nc1ccc(Cl)c([N+](=O)[O-])c1)c1ccccc1`, in data set [2], the Activity entry is given as “Non-toxic”. In addition, the Ki in [6] and in data set [7] was > 10 µM in each case.
Consider `FC(F)(F)c1cccc(NC(=S)NCCc2ccccc2)c1`, for which the inhibition entry in data set [1], in [17] and in [18] was “Active” in each case. Also, the Activity result in [2] is listed as “Non-toxic”; in [3], “Non-toxic”; in [4] it was “Non-toxic”; in [21] it was 48.33%; in data set [19], 46.66%; in [8], “Non-toxic”. Besides, the Activity result in data set [11] is reported as “Non-toxic”. For the same compound, the “inhibition (INH)” value in data set [12] worked out at 42.48%. Also, the inhibition entry in [5] is “inactive”. Besides, the Ki in data set [6] and in [7] was > 10 µM each time. The outcome in [22] and in [23] was inactive. Moreover, the ED50 in [10] is 709.6 mg/kg.
As for `O=[N+]([O-])c1cc(NC(=S)Nc2ccccc2)ccc1Cl`, the Ki in data set [6] and in data set [7] was > 10 µM in each case.

These data come from ChEMBL document CHEMBL3797076, “5-HT2 receptor affinity, docking studies and pharmacological evaluation of a series of 1,3-disubstituted thiourea derivatives” (Eur J Med Chem, 2016).
